Laboratory results from ChEMBL document CHEMBL1926577, “Novel 1,3,4-heterodiazole analogues: synthesis and in-vitro antitumor activity” (2012).
The source made the active and inactive calls. The rule behind the calls is not given here.

Tests used:
Type in all cases: functional
[1] = Growth inhibition of human ovarian cancer cells after 48 hrs by coulter counter method; settings: Cancer cell lines
Outline: (§1)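 NCI 60-line panel cells. Compound is dissolved in DMSO and diluted in phosphate-buffered saline, with final DMSO below 1%. It is added in duplicate wells to cultures at 6 × 10⁴ cells/ml and held at 37 °C, 5% CO₂, humidified, for 48 h. Cells are diluted 10-fold in saline, counted by Coulter counter and dilution-corrected. Vehicle controls contain PBS plus DMSO.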

[2] = Growth inhibition of human renal cancer cells after 48 hrs by coulter counter method; settings: Cancer cell lines; outline: as §1
[3] = Growth inhibition of human prostate cancer cells after 48 hrs by coulter counter method; settings: Cancer cell lines; outline: as §1
[4] = Growth inhibition of human breast cancer cells after 48 hrs by coulter counter method; settings: Cancer cell lines; outline: as §1
HL-60(TB) = test: Growth inhibition of human HL-60(TB) cells at 10 uM after 48 hrs by coulter counter method; settings: HL-60, 48 h, read-out: GI
Outline: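 Single-dose screen on the NCI 60-line panel (leukemia subpanel). Compound is dissolved in DMSO and diluted in PBS, with final DMSO below 1%. Duplicate wells hold 6 × 10⁴ cells/ml at 37 °C, 5% CO₂, for 48 h. Cells are counted by Coulter counter after 10-fold saline dilution. Read-out is percent growth versus PBS/DMSO controls, expressed as % growth inhibition.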

RPMI-8226 = test: Growth inhibition of human RPMI8226 cells at 10 uM after 48 hrs by coulter counter method; settings: RPMI-8226, 48 h, read-out: GI
Outline: (§2)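 NCI 60-cell-line panel, single dose. Compound dissolved first in DMSO, then diluted in phosphate-buffered saline so that every final dilution held under 1% DMSO. Duplicate wells received cells at 6 × 10⁴ cells/ml. Controls held PBS/DMSO at the same dilution. Plates were incubated 48 h at 37 °C under 5% CO₂. Cells were then diluted 10-fold in saline and counted on a Coulter counter, with counts corrected for the dilution. Results are given as percent growth inhibition.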

SR = test: Growth inhibition of human SR cells at 10 uM after 48 hrs by coulter counter method; settings: read-out: GI; outline: as §2
EKVX = test: Growth inhibition of human EKVX cells at 10 uM after 48 hrs by coulter counter method; settings: read-out: GI; outline: as §2
NCI-H322M = test: Growth inhibition of human NCI-H322M cells at 10 uM after 48 hrs by coulter counter method; settings: read-out: GI; outline: as §2
NCI-H522 = test: Growth inhibition of human NCI-H522 cells at 10 uM after 48 hrs by coulter counter method; settings: NCI-H522, 48 h, read-out: GI; outline: as §2
HCT-116 = test: Growth inhibition of human HCT116 cells at 10 uM after 48 hrs by coulter counter method; settings: HCT-116, 48 h, read-out: GI; outline: as §2
HT-29 = test: Growth inhibition of human HT-29 cells at 10 uM after 48 hrs by coulter counter method; settings: HT-29, 48 h, read-out: GI; outline: as §2
SF-268 = test: Growth inhibition of human SF268 cells at 10 uM after 48 hrs by coulter counter method; settings: SF-268, 48 h, read-out: GI; outline: as §2
SNB-19 = test: Growth inhibition of human SNB19 cells at 10 uM after 48 hrs by coulter counter method; settings: SNB-19, 48 h, read-out: GI; outline: as §2
SNB-75 = test: Growth inhibition of human SNB75 cells at 10 uM after 48 hrs by coulter counter method; settings: SNB-75, 48 h, read-out: GI; outline: as §2
U-251 = test: Growth inhibition of human U251 cells at 10 uM after 48 hrs by coulter counter method; settings: U-251, 48 h, read-out: GI; outline: as §2
M14 = test: Growth inhibition of human M14 cells at 10 uM after 48 hrs by coulter counter method; settings: M14, 48 h, read-out: GI; outline: as §2
MDA-MB-435 = test: Growth inhibition of human MDA-MB-435 cells at 10 uM after 48 hrs by coulter counter method; settings: MDA-MB-435, 48 h, read-out: GI; outline: as §2
SK-MEL-2 = test: Growth inhibition of human SK-MEL-2 cells at 10 uM after 48 hrs by coulter counter method; settings: SK-MEL-2, 48 h, read-out: GI; outline: as §2
SK-MEL-28 = test: Growth inhibition of human SK-MEL-28 cells at 10 uM after 48 hrs by coulter counter method; settings: SK-MEL-28, 48 h, read-out: GI; outline: as §2
UACC-62 = test: Growth inhibition of human UACC62 cells at 10 uM after 48 hrs by coulter counter method; settings: UACC-62, 48 h, read-out: GI; outline: as §2
IGROV-1 = test: Growth inhibition of human IGROV1 cells at 10 uM after 48 hrs by coulter counter method; outline: as §2
OVCAR-8 = test: Growth inhibition of human OVCAR8 cells at 10 uM after 48 hrs by coulter counter method; settings: OVCAR-8, 48 h, read-out: GI; outline: as §2
NCI/ADR-RES = test: Growth inhibition of human NCI/ADR-RES cells at 10 uM after 48 hrs by coulter counter method; settings: read-out: GI; outline: as §2
786-0 = test: Growth inhibition of human 786-0 cells at 10 uM after 48 hrs by coulter counter method; settings: 786-0, 48 h, read-out: GI; outline: as §2
SN12C = test: Growth inhibition of human SN12C cells at 10 uM after 48 hrs by coulter counter method; settings: read-out: GI; outline: as §2
UO-31 = test: Growth inhibition of human UO31 cells at 10 uM after 48 hrs by coulter counter method; outline: as §2
PC-3 = test: Growth inhibition of human PC3 cells at 10 uM after 48 hrs by coulter counter method; settings: PC-3, 48 h, read-out: GI; outline: as §2
MCF7 = test: Growth inhibition of human MCF7 cells at 10 uM after 48 hrs by coulter counter method; settings: MCF7, 48 h, read-out: GI; outline: as §2
T47D = test: Growth inhibition of human T47D cells at 10 uM after 48 hrs by coulter counter method; settings: read-out: GI; outline: as §2
MDA-MB-468 = test: Growth inhibition of human MDA-MB-468 cells at 10 uM after 48 hrs by coulter counter method; settings: MDA-MB-468, 48 h, read-out: GI; outline: as §2
[5] = Growth inhibition of human leukemia cells after 48 hrs by coulter counter method; settings: Leukemia cell; outline: as §1
NSCLC = test: Growth inhibition of human NSCLC cells after 48 hrs by coulter counter method; outline: as §1
[6] = Growth inhibition of human colon cancer cells after 48 hrs by coulter counter method; settings: Cancer cell lines; outline: as §1
[7] = Growth inhibition of human CNS cancer cells after 48 hrs by coulter counter method; settings: Cancer cell lines; outline: as §1
[8] = read-out: LC50 (the source's name)

## O=C1CN2N=C(c3ccccc3)SC2=N1
[1]
  GI50: 7.7 µM
  TGI: 33.5 µM
[1]; [8]
  CC50: 83.9 µM
[2]
  GI50: 8.9 µM
  TGI: 16.6 µM
[2]; [8]
  CC50: 42.3 µM
[3]
  GI50: 7.6 µM
  TGI: 18.3 µM
[3]; [8]
  CC50: 50.8 µM
[4]
  GI50: 6.9 µM
  TGI: 23.7 µM
[4]; [8]
  CC50: 71.3 µM
HL-60(TB)
  inhibition of growth at 10 µM: 21%
RPMI-8226
  inhibition of growth at 10 µM: 72.2%
SR
  inhibition of growth at 10 µM: 36.3%
EKVX
  inhibition of growth at 10 µM: 94.5%
NCI-H322M
  inhibition of growth at 10 µM: 22.1%
NCI-H522
  inhibition of growth at 10 µM: 46.5%
HCT-116
  inhibition of growth at 10 µM: 42.6%
HT-29
  inhibition of growth at 10 µM: 36.2%
SF-268
  inhibition of growth at 10 µM: 20%
SNB-19
  inhibition of growth at 10 µM: 23.2%
SNB-75
  inhibition of growth at 10 µM: 88.3%
U-251
  inhibition of growth at 10 µM: 58.3%
M14
  inhibition of growth at 10 µM: 30.2%
MDA-MB-435
  inhibition of growth at 10 µM: 30.4%
SK-MEL-2
  inhibition of growth at 10 µM: 14.1%
SK-MEL-28
  inhibition of growth at 10 µM: 10.4%
UACC-62
  inhibition of growth at 10 µM: 27.8%
IGROV-1
  growth inhibition (GI): Active
OVCAR-8
  inhibition of growth at 10 µM: 35.3%
NCI/ADR-RES
  inhibition of growth at 10 µM: 17.9%
786-0
  inhibition of growth at 10 µM: 25.1%
SN12C
  inhibition of growth at 10 µM: 32.9%
UO-31
  growth inhibition (GI): Active
PC-3
  inhibition of growth at 10 µM: 30.1%
MCF7
  inhibition of growth at 10 µM: 46.4%
T47D
  inhibition of growth at 10 µM: 33.2%
MDA-MB-468
  inhibition of growth at 10 µM: 61.5%
[5]
  GI50: 4.1 µM
  TGI: 25.9 µM
[5]; [8]
  CC50: > 100 µM
NSCLC
  GI50: 9.7 µM
  TGI: 20.7 µM
NSCLC; [8]
  CC50: 55.7 µM
[6]
  GI50: 9.4 µM
  LC50: 67.1 µM
  TGI: 24.9 µM
[7]
  GI50: 8.7 µM
  TGI: 18.8 µM
[7]; [8]
  CC50: 51.3 µM
